Source: PubChem (The Scripps Research Institute Molecular Screening Center)
proCasp3 act: activates human procaspase-3. P42574. AID 463141. activation, % at 8.5 µM. 330,000 tested, 0.11% active. recombinant procaspase-3 D3A, Ac-DEVD-pNA absorbance 405 nm;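 active = activation above the mean of all tested compounds plus 3 SD, cut at about 21% in these data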;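 note: 0% = DMSO alone and 100% = DMSO wells spiked with extra 5 µM PC-3 D3A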
Target sequence (P42574 whole entry D9A/D28A/D175A): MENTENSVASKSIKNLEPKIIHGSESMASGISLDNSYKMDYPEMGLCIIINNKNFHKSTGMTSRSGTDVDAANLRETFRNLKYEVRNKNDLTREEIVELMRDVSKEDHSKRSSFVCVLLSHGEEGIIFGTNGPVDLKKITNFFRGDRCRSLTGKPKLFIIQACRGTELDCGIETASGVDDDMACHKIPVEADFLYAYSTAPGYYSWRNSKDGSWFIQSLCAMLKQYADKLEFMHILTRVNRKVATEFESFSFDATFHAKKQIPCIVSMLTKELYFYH
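material = Procaspase-3 D3A mutant | probe or stimulus = Ac-DEVD-pNA | compound = single dose, 8.5 µM nominal compound, 0.8% DMSO | timing = 1 h preincubation, 2 h reaction | measured by = 405 nm absorbance of p-nitroaniline, reads at 0 and 120 min | benchmarks = DMSO-only low control, 5 µM PC-3 D3A high control | repeats = singlicate, each compound tested once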
PP5 primary: PP5 (human) phosphatase inhibition; 320,000 tested, 0.18% active; P53041; purified PP5c, OMFP substrate fluorescence; inhibition, % at 6.7 µM;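 active = inhibition above the campaign's mean inhibition across all tested compounds plus 3 SD, cut at about 9.5% in these data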;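 note: 0% = DMSO only and 100% = 100 µM cantharidin control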
Target sequence (P53041 whole entry, looked up): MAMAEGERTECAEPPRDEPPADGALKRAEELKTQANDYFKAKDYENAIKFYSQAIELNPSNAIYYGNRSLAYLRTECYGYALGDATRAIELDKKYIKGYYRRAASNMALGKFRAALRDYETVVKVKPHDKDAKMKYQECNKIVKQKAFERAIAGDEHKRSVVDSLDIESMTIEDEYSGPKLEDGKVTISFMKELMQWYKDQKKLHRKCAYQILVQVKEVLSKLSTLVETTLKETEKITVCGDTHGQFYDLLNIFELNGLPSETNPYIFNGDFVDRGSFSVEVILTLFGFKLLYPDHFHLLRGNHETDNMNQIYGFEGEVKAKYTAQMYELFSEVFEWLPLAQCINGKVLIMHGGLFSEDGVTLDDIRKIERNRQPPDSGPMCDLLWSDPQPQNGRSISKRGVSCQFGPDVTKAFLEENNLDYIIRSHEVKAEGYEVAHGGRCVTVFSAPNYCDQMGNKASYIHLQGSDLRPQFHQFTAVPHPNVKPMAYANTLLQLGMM
PP1 counter: blocks human PP1-alpha phosphatase, a PP5 counter-screen; inhibition, % at 6.7 µM; purified PP1alpha, OMFP fluorescence; P62136; 320,000 tested, 0.9% active; AID 2235;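 active = inhibition above the mean inhibition of all tested compounds plus 3 SD, computed separately for each screening campaign, cut at about 15% in these data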
procasp7 counter: counter-screen for procaspase-3 activators: activators of human procaspase-7; P55210; recombinant procaspase-7, Ac-DEVD-pNA absorbance 405 nm; D23A/D198A/D206A triple mutant, cannot self-cleave; scale: DMSO 0, 5 µM enzyme 100; activation, % at 8.5 µM; 330,000 tested, 0.093% active; AID 463210;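 active = percent activation above the screen-wide mean plus 3 SD, cut at about 25% in these data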
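Assay system: Uncleavable procaspase-7 mutant enzyme; Input: 2 µM procaspase-7 mutant as dispensed; Also added: DEVD-pNA substrate; Medium: Zinc-free HEPES pH 7.4 with 300 mM NaCl, 0.01% Triton X-100; Timing: 1 h compound preincubation, 2 h substrate cleavage, 25 °C; Measured by: Epi-absorbance of released pNA at 405 nm, two timepoints.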
PP1 confirm: confirmation of human PP1 phosphatase inhibitors. shares compounds with PP1 counter. AID 2358. inhibition, % at 6.7 µM. 1,900 tested, 52% active. purified PP1alpha, OMFP substrate fluorescence;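 active = mean PP1 inhibition above a set limit taken from the earlier primary screen, cut at about 15% in these data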
PP5 inh counter: inhibits human PP5 phosphatase in PP1 counter-screen | 1,900 tested, 4% active | inhibition, % at 6.7 µM | shares compounds with PP1 counter | AID 2360 | purified PP5c, OMFP fluorescence;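 active = mean PP5 inhibition over triplicate wells above about 9.5% taken from the earlier PP1 screen, limit read from the data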
* hit, by the source's call; / = no result shown. A selection: hits, their analogues and other compounds. The true share with any hit is near 1.2%.

SMILES | proCasp3 act | PP5 primary | PP1 counter | procasp7 counter | PP1 confirm | PP5 inh counter
Cn1c(O)c(/C=N/NC(=O)c2cc3ccccc3cc2O)c2ccccc21 | -5.6 | 2.8 | 22.4* | -14.7 | 16.4* | -2.8
COc1cccc(CCNC(=O)c2cc(COc3c(F)cccc3F)on2)c1 | 5.5 | 2.6 | 1.0 | 9.6 | / | /
CC[C@H](C)[C@@H](C(=O)NCCCCCCCCCCC(=O)N1CCN(C(=O)OC(C)(C)C)CC1)n1cc(CCCCN=C(NC(=O)OC(C)(C)C)NC(=O)OC(C)(C)C)nn1 | 2.8 | 5.4 | 19.2* | 2.0 | 30.1* | 1.7
COc1ccc(S(=O)(=O)N2CCCCC2)cc1NC(=O)CCOc1cc(C)ccc1C | 6.0 | 2.7 | 1.9 | -1.7 | / | /
C#CCOCCOCCOCCNc1nc(N2CCN(C(=O)Cn3cc(CCCN=C(N)N)nn3)CC2)nc(N2CCN(C(=O)[C@H]([C@@H](C)CC)n3cc(CCCCN)nn3)CC2)n1 | 1.1 | 1.5 | -3.0 | -3.3 | / | /
O=C(O)c1nc(-c2ccccc2)n(-c2ccc(Cl)cc2)n1 | 1.6 | -1.0 | 18.1* | 7.8 | 18.1* | -6.4
O=C(NCCC1CCCCN1S(=O)(=O)c1ccc(Cl)cc1)C(=O)NCc1ccncc1 (stereo unspecified) | 1.7 | 2.1 | 30.7* | -1.7 | -2.5 | 0.9
COc1ccc(C(NC(=O)c2cccnc2)c2cc(Cl)c3cccnc3c2O)cc1OC (stereo unspecified) | 2.9 | 1.1 | 34.4* | 3.2 | 22.5* | -1.9
Cc1noc(NS(=O)(=O)c2ccc(NC(=O)C(Cl)(Cl)Cl)cc2)c1C | 4.1 | 3.1 | 4.6 | -11.1 | / | /
CCN(CC)c1ccc(/C=N/NC(=O)c2cccc(S(=O)(=O)Nc3ccccc3OC)c2)cc1 | -7.4 | 1.2 | 1.1 | -12.4 | / | /
CC(NC(=O)C12CC3CC(CC(O)(C3)C1)C2)c1ccccc1 (stereo unspecified) | 4.8 | 0.3 | 1.2 | 8.1 | / | /
CCC1=NNc2cccc3c(OC)ccc1c23 | 1.0 | 5.5 | 32.8* | 1.7 | 9.1 | 4.6
C=CCn1c(SCC(=O)Nc2sccc2C#N)nc2sc(C)c(C)c2c1=O | -3.6 | 0.4 | 26.9* | -4.4 | 30.7* | -0.8
NC(=O)c1ccc(NC(=O)COC(=O)CCN2C(=O)c3ccccc3C2=O)cc1 | 10.5 | / | / | -0.6 | / | /
Cn1c2ccccc2c2cc(/C=N/NC(=O)c3ccc(O)cc3O)ccc21 | 18.0 | 4.5 | -4.0 | 8.6 | / | /
CCCc1[nH]n(-c2nc3ccccc3s2)c(=O)c1C=NCCN1CCOCC1 | 6.7 | 2.0 | 19.6* | 3.5 | -1.2 | 0.6
c1ccc(-c2nc3cc4ccccc4cc3[nH]2)nc1 | 2.2 | 1.7 | 30.1* | 3.0 | 19.6* | 3.6
Nc1cc2nc3ccccc3oc-2cc1=O | -25.7 | 4.3 | 19.0* | -22.1 | 1.7 | 6.7
Cn1c(=O)[nH]c2ncccc21 | 5.8 | -1.0 | 28.4* | 4.9 | -3.0 | -6.3
CCOc1ccc(NC(=O)c2ccc(CNc3c(NC4CCCCC4)c(=O)c3=O)cc2)cc1 | 3.1 | 1.7 | -0.7 | 7.4 | / | /
CCOC(=O)c1ncn2c1[C@@H]1CCNC1C(=O)c1cc(OC)ccc1-2 (stereo partly specified) | 7.4 | 4.9 | -12.1 | -1.0 | / | /
CCOC(=O)C1CCN(C(=O)Nc2ccc3c(c2)nc(C)n3C)CC1 | 3.4 | 3.3 | -3.0 | -5.6 | / | /
CC1=NN(c2nc(-c3ccc(C#N)cc3)cs2)C(=O)C1 | -8.9 | -0.8 | 0.5 | -15.3 | / | /
O=c1cc(CN2CCc3ccccc32)nc2sccn12 | 0.3 | 1.9 | 24.0* | 2.4 | 31.4* | -3.0
COC(=O)[C@]1(C)N[C@H](CN(C)C(=O)C2CCCCC2)[C@@H]2C(=O)N(C)C(=O)[C@@H]21 | 3.3 | / | / | -5.0 | / | /
SMILES | proCasp3 act | PP5 primary | PP1 counter | procasp7 counter | PP1 confirm | PP5 inh counter
O=C1C(=O)N(c2ccccc2)C(c2ccccc2[N+](=O)[O-])/C1=C(\O)c1ccccc1 (stereo unspecified) | -11.6 | 2.3 | -0.3 | -10.3 | / | /
NS(=O)(=O)c1ccc(-n2nc(C(=O)O)cc2-c2ccc(Cl)cc2)cc1 | -3.7 | 1.0 | 9.2 | 7.4 | / | /
Cn1cc(C(CO)Cc2ccccc2)c2ccccc21 (stereo unspecified) | 5.5 | -1.4 | 1.0 | -0.2 | / | /
Cc1ccc(CN2CCN(/N=C/c3cc(Br)ccc3O)CC2)cc1 | -0.4 | 2.9 | 34.9* | -7.8 | -4.1 | -7.3
Cc1ccc(Cc2c(C)nc3nc(SCC(=O)NCCCN4CCCCCC4)nn3c2C)cc1 | 2.2 | -0.4 | 6.1 | -0.6 | / | /
CCCCCc1c2c(cc(O)c1C(=O)O)OC(=O)c1cc(C(=O)CCCC)c(OC)cc1O2 | 1.8 | / | / | 1.9 | / | /
CN(C(=O)COC(=O)c1ccccc1SCC(=O)N1CCCC1)C1(C#N)CCCCC1 | 7.9 | 1.0 | -1.8 | -10.7 | / | /
Cc1ccccc1C(C(=O)NCc1ccco1)N(CC1CCCO1)C(=O)Cn1nnc2ccccc21 (stereo unspecified) | -6.6 | 2.5 | 0.0 | 3.0 | / | /
COc1ccc2c3c(cccc13)C(=O)N(O)C2=O | -13.4 | -0.4 | 25.7* | -13.5 | 41.9* | -3.5
Cc1ccc(C(=O)Nc2nnc(CC(=O)N/N=C/c3ccc(O)c(O)c3)s2)cc1 | 5.0 | -0.8 | 17.7* | -5.6 | 8.6 | -6.5
CCN(CC)S(=O)(=O)c1ccc(N2CCCC2)c(NC(=O)CN2C(=O)NC3(CCCC3)C2=O)c1 | 8.7 | 0.7 | 20.8* | 5.9 | 0.5 | -5.3
COc1c(N2CCN[C@H](C)C2)c(F)cc2c(=O)c(C(=O)O)cn(C3CC3)c12 | -0.9 | -1.3 | 1.4 | 0.8 | / | /
CCN1CCN(Cc2ccc(NC(=O)c3cc(NC(=O)c4cncc(-c5cccs5)c4)cc(OC)c3)cc2C(F)(F)F)CC1 | 6.7 | 3.7 | 19.5* | 7.5 | -23.2 | 0.5
Cc1ccn2c(NC3CCCC3)c(-c3ccccn3)nc2c1 | -12.9 | 1.2 | 14.2 | -8.3 | / | /
O=c1oc2ccccc2cc1-c1nc2ccccc2o1 | 1.1 | -2.1 | -1.9 | 2.4 | / | /
O=C(N/N=C/c1ccc(O)cc1O)C1CC1 | -13.7 | -1.2 | -2.1 | 0.1 | / | /
